Data: ChEMBL document CHEMBL1128278, “Design, synthesis, and structure--activity relationship studies for a new imidazole series of J774 macrophage specific acyl-CoA:cholesterol acyltransferase (ACAT) inhibitors” (J Med Chem, 1995)

Experiments:
[1] = target: T1, Sterol O-acyltransferase 1 (Rattus norvegicus, UniProt O70536); experiment: Concentration required to inhibit 50% activity of Acyl coenzyme A:cholesterol acyltransferase 1 in vitro using rat liver microsome.; assay type: microsomes
T1 sequence (O70536 whole entry): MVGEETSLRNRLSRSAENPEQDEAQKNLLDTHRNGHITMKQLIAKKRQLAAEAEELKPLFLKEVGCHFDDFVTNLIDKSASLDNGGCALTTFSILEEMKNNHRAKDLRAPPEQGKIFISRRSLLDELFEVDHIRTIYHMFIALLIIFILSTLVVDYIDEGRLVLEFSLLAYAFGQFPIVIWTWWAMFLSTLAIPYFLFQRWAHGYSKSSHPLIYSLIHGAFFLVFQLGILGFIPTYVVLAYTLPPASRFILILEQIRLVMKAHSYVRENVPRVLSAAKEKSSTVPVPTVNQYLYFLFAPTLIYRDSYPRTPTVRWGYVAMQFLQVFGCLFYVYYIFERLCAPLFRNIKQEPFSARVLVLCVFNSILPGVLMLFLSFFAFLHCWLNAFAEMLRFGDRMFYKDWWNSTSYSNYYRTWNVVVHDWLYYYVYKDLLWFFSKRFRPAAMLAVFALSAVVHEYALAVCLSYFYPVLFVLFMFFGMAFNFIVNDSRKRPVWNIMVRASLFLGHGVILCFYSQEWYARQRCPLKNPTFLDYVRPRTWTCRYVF
In short: (§1)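 Rat liver microsomes; ACAT activity read as [14C]cholesteryl oleate formed from [14C]oleoyl-CoA (pmol/min/mg). Inhibitors added in 5 µL DMSO. Duplicate assays with at least four inhibitor concentrations bracketing the IC50; IC50 is the concentration giving 50% inhibition of ACAT activity. Average range of replicates ±17%.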

[2] = Acyl coenzyme A:cholesterol acyltransferase inhibition in cell culture measured in murine J774 macrophages.
[3] = Acyl coenzyme A:cholesterol acyltransferase inhibition in cell culture measured in murine IC-21 macrophages.
[4] = system: J774; experiment: Concentration required to inhibit 50% activity of J774 macrophage cholesterol esterification; assay type: functional, cell-based; settings: Mus musculus
In short: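 Intact J774A.1 cells, seeded at 3 x 10^4 cells/cm2 and grown 36 h, then loaded 17 h with ac-LDL in 10% FBS-DMEM. Inhibitors in DMSO (1.0% final) for 4 h, with [14C]oleate–BSA for the last 2 h. Cholesteryl ester separated by TLC and counted (nmol/h/mg Lowry protein).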

[5] = Acyl coenzyme A:cholesterol acyltransferase activity was determined in J774 macrophages by measuring the formation of labeled cholesteryl oleate (pmol/midmg) from [14C]oleoyl-CoA; assay type: functional
In short: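 J774 cells grown in high-glucose DMEM with 10% FBS at 37 °C, 6% CO2, then harvested for microsome preparation. ACAT activity in these microsomes measured as in the hepatic assay, as [14C]cholesteryl oleate formed from [14C]oleoyl-CoA, with inhibitors in DMSO. IC50 taken as the concentration giving 50% inhibition.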

[6] = target: T1, Sterol O-acyltransferase 1; experiment: ACAT activity was determined in rat hepatic microsomes by measuring the formation of labeled cholesteryl oleate (pmol/midmg) from [14C]oleoyl-CoA; assay type: functional, Liver; in short: as §1

| SMILES | IC50 ([1]; read-out: IC50) | IC50 [2] | further results |
| --- | --- | --- | --- |
| CCCCN(C)CCN(CCOCCSc1nc(-c2ccc(OC)cc2)c(-c2ccc(OC)cc2)[nH]1)C(=O)Nc1ccc(F)cc1F | 1500 nM |  | IC50 [3]: 630 nM |
| CCCCCCCN(CCCCCSc1nc(-c2ccc(F)cc2)c(-c2ccc(F)cc2)[nH]1)C(=O)Nc1ccc(F)cc1F | 40 nM | 3500 nM |  |
| CCCCCCCN(CCCCCSc1nc(-c2ccc(N(C)C)cc2)c(-c2ccc(N(C)C)cc2)[nH]1)C(=O)CC1CCCCC1 | 50 nM | 16 nM |  |
| CCCCCCCN(CCCCCSc1nc(-c2ccc(N(C)C)cc2)c(-c2ccc(N(C)C)cc2)[nH]1)C(=O)Oc1ccccc1 | 120 nM | 60 nM |  |
| CCCCCCCN(CCCCCSc1nc2c([nH]1)-c1ccccc1OCOc1ccccc1-2)C(=O)Nc1ccc(F)cc1F | 30 nM | 840 nM |  |
| CCCCCCCN(CCCCCSc1nc(-c2ccc(OC)cc2)c(-c2ccc(OC)cc2)[nH]1)C(=O)Nc1ccc(F)cc1F | 140 nM | 80 nM |  |
| CCCCCCCN(CCCCCSc1nc(-c2ccc(OC)cc2)c(-c2ccc(OC)cc2)[nH]1)C(=O)Oc1ccccc1 | 640 nM | 32 nM |  |
| CCCCCCCN(CCCCCSc1nc(-c2ccco2)c(-c2ccco2)[nH]1)C(=O)Nc1ccc(F)cc1F | 200 nM | 450 nM |  |
| CCCCCCCN(CCCCCSc1nc(-c2cccs2)c(-c2cccs2)[nH]1)C(=O)Nc1ccc(F)cc1F | 60 nM | 940 nM |  |
| CCCCCCCN(CCCCCSc1nc(-c2ccc(S(C)(=O)=O)cc2)c(-c2ccc(S(C)(=O)=O)cc2)[nH]1)C(=O)Nc1ccc(F)cc1F | > 50000 nM | 2020 nM |  |
| CCCCCCCN(CCCCCSc1nc(C(C)C)c(C(C)C)[nH]1)C(=O)Nc1ccc(F)cc1F | 20 nM | 640 nM |  |
| CCCCCCCN(CCCCCSc1nc(-c2ccc(OC)cc2)c(-c2ccc(OC)cc2)[nH]1)C(=O)CC1CCCCC1 | 11 nM | 29 nM |  |
| CCCCCCCN(CCCCCSc1nc(-c2ccc(C(F)(F)F)cc2)c(-c2ccc(C(F)(F)F)cc2)[nH]1)C(=O)Nc1ccc(F)cc1F | 39900 nM | 25000 nM |  |
| CCCCCCCN(CCCCCSc1nc(-c2ccc(N(C)C)cc2)c(-c2ccc(N(C)C)cc2)[nH]1)C(=O)Nc1ccc(F)cc1F | 50 nM | 80 nM |  |
| COc1ccc(-c2nc(SCCCCCN(CCN3CCOCC3)C(=O)Nc3ccc(F)cc3F)[nH]c2-c2ccc(OC)cc2)cc1 | 270 nM | 1340 nM |  |
| CCCCCCCN(CCCCCSc1nc(-c2ccc(SC)cc2)c(-c2ccc(SC)cc2)[nH]1)C(=O)Nc1ccc(F)cc1F | 70 nM | 50 nM |  |
| CCCCCCCN(CCCCCSc1nc(-c2ccc(C)cc2)c(-c2ccc(C)cc2)[nH]1)C(=O)Nc1ccc(F)cc1F | 80 nM | 290 nM |  |
| CCCCCCCN(CCCCCSc1nc(C2CCCCC2)c(C2CCCCC2)[nH]1)C(=O)Nc1ccc(F)cc1F | 20 nM | 640 nM |  |
| CCCCCCCN(CCCCCSc1nc(CCC)c(CCC)[nH]1)C(=O)Nc1ccc(F)cc1F | 60 nM | 2700 nM |  |
| CCCCCCCN(CCCCCSc1nc(-c2ccc(O)cc2)c(-c2ccc(O)cc2)[nH]1)C(=O)Nc1ccc(F)cc1F | 2400 nM | 4750 nM |  |

Second part, led by results:

| IC50 ([1]; read-out: IC50) | IC50 [2] | SMILES | further results |
| --- | --- | --- | --- |
| 660 nM | 580 nM | CCN(CC)CCN(CCCCCSc1nc(-c2ccccc2)c(-c2ccccc2)[nH]1)C(=O)NC(C)C |  |
| 40 nM | 360 nM | CCCCCCCN(CCCCCSc1nc(-c2cccc(OC)c2)c(-c2cccc(OC)c2)[nH]1)C(=O)Nc1ccc(F)cc1F |  |
| 500 nM | 360 nM | COCCOCCN(CCCCCSc1nc(-c2ccc(OC)cc2)c(-c2ccc(OC)cc2)[nH]1)C(=O)NC(C)C |  |
| 170 nM | 1470 nM | CCCCCCCN(CCN(C)CCSc1nc(-c2ccccc2)c(-c2ccccc2)[nH]1)C(=O)Nc1ccc(F)cc1F |  |
| 850 nM | 340 nM | CCCCCCCN(CCOCCSc1nc(-c2ccc(OC)cc2)c(-c2ccc(OC)cc2)[nH]1)C(=O)NC(C)C |  |
| 80 nM | 3 nM | CCCCCCCN(CCCCCSc1nc(-c2ccc(N(C)C)cc2)c(-c2ccc(N(C)C)cc2)[nH]1)C(=O)NC(C)C | IC50 [4]: 4 nM; IC50 [5]: 0.6 nM; IC50 [6]: 80 nM |
| 80 nM | 3980 nM | CCCCCCCN(CCOCCSc1nc(-c2ccccc2)c(-c2ccccc2)[nH]1)C(=O)Nc1ccc(F)cc1F |  |
| 80 nM | 2180 nM | CCN(CC)CCN(CCCCCSc1nc(-c2ccccc2)c(-c2ccccc2)[nH]1)C(=O)Nc1ccc(F)cc1F |  |
| 160 nM | 4 nM | CCCCCCCN(CCCCCSc1nc(-c2ccc(OC)cc2)c(-c2ccc(OC)cc2)[nH]1)C(=O)NC(C)C |  |
| 240 nM | 2740 nM | CN(CCSc1nc(-c2ccccc2)c(-c2ccccc2)[nH]1)CCN(CCN1CCOCC1)C(=O)Nc1ccc(F)cc1F |  |
| 30 nM | 3020 nM | CCOCCOCCN(CCCCCSc1nc(-c2ccccc2)c(-c2ccccc2)[nH]1)C(=O)NC(C)C |  |
| 70 nM | 880 nM | O=C(Nc1ccc(F)cc1F)N(CCCCCSc1nc(-c2ccccc2)c(-c2ccccc2)[nH]1)CCN1CCOCC1 |  |
| 90 nM | 6840 nM | CC(C)NC(=O)N(CCCCCSc1nc(-c2ccccc2)c(-c2ccccc2)[nH]1)CCOCCO |  |
| 340 nM | 250 nM | COCCOCCN(CCCCCSc1nc(-c2ccc(OC)cc2)c(-c2ccc(OC)cc2)[nH]1)C(=O)Nc1ccc(F)cc1F |  |
| 60 nM | 1720 nM | CCCCCCCN(CCCCCSc1nc2c([nH]1)-c1ccccc1Oc1ccccc1-2)C(=O)Nc1ccc(F)cc1F |  |
|  | 7510 nM | COCCOCCN(CCCCCSc1nc(-c2ccc(N(C)C)cc2)c(-c2ccc(N(C)C)cc2)[nH]1)C(=O)NC(C)C | IC50 [1]: Not Active |

| IC50 ([1]; read-out: IC50) | IC50 [2] | SMILES | further results |
| --- | --- | --- | --- |
| 70 nM | 1750 nM | CCCCOCCN(CCCCCSc1nc(-c2ccccc2)c(-c2ccccc2)[nH]1)C(=O)Nc1ccc(F)cc1F |  |
|  | 1000 nM | CCCCCCCN(CCCCCSc1nc(-c2ccccc2)c(-c2ccccc2)[nH]1)C(=O)Nc1ccc(F)cc1F [LECIMIBIDE] | IC50 [4]: 1000 nM; IC50 [5]: 25 nM |
| 230 nM | 840 nM | COc1ccc(-c2nc(SCCCCCN(CCOCCO)C(=O)Nc3ccc(F)cc3F)[nH]c2-c2ccc(OC)cc2)cc1 |  |
| 50 nM | 4010 nM | CCOCCOCCN(CCCCCSc1nc(-c2ccccc2)c(-c2ccccc2)[nH]1)C(=O)Nc1ccc(F)cc1F |  |
| 1000 nM | 2250 nM | CCCCCCCN(CCCCCSc1nc(-c2ccccn2)c(-c2ccccn2)[nH]1)C(=O)Nc1ccc(F)cc1F |  |
| 350 nM | 6280 nM | CC(C)NC(=O)N(CCN(C)CCSc1nc(-c2ccccc2)c(-c2ccccc2)[nH]1)CCN1CCOCC1 |  |
| 260 nM | 2400 nM | CCCCCCCN(CCN(C)CCSc1nc(-c2ccccc2)c(-c2ccccc2)[nH]1)C(=O)NC(C)C |  |
| 280 nM | 40 nM | CCOCCOCCN(CCCCCSc1nc(-c2ccc(SC)cc2)c(-c2ccc(SC)cc2)[nH]1)C(=O)NC(C)C |  |
| 40 nM | 6740 nM | O=C(Nc1ccc(F)cc1F)N(CCCCCSc1nc(-c2ccccc2)c(-c2ccccc2)[nH]1)CCOCCO |  |
| 2300 nM | 500 nM | CCCCCCCN(CCOCCSc1nc(-c2ccc(OC)cc2)c(-c2ccc(OC)cc2)[nH]1)C(=O)Nc1ccc(F)cc1F |  |
| 190 nM | 840 nM | CCCCOCCN(CCCCCSc1nc(-c2ccccc2)c(-c2ccccc2)[nH]1)C(=O)NC(C)C |  |
| 350 nM | 2070 nM | CCCCCCCN(CCCCCSc1nc(-c2ccccc2OC)c(-c2ccccc2OC)[nH]1)C(=O)Nc1ccc(F)cc1F |  |
| 190 nM | 990 nM | CCCCCCCN(CCOCCSc1nc(-c2ccccc2)c(-c2ccccc2)[nH]1)C(=O)NC(C)C |  |
| 480 nM | 2420 nM | COc1ccc(-c2nc(SCCCOCCN(CCOCCO)C(=O)NC(C)C)[nH]c2-c2ccc(OC)cc2)cc1 |  |
|  | 1000 nM | COc1ccc(-c2nc(SCCCCCN(CCCCCO)C(=O)NC(C)C)[nH]c2-c2ccc(OC)cc2)cc1 |  |
